In ChEMBL document CHEMBL3400072, “Synthesis, biological evaluation and docking analysis of a new series of methylsulfonyl and sulfamoyl acetamides and ethyl acetates as potent COX-2 inhibitors” (Bioorg Med Chem, 2015):
The source made the active and inactive calls. The calls are words filed in the database; no cut-off is given here.

What was measured:
Mus musculus [1] = experiment: Analgesic activity in Swiss albino mouse model assessed as reduction of acetic acid-induced writhes at 10 mg/kg, po administered 30 mins prior to acetic acid challenge measured after 5 mins for 10 mins relative to vehicle-treated control; format: functional; set-up: scale not given: the % may be the effect or the level left
Summary of the method: (§1)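 Male Swiss albino mice (23–25 g), standard diet and water ad libitum, 23 °C, 12 h light/dark cycle. Oral dosing (1–40 mg/kg range), with carboxymethylcellulose (CMC) as vehicle, 30 min before ip injection of 0.6% acetic acid (10 mL/kg). Stretching movements counted for 10 min, beginning 5 min after acetic acid. Results given as writhe count and % reduction versus vehicle-treated mice.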

[2] = target: T1, Prostaglandin G/H synthase 1 (Ovis aries) (UniProt P05979); conditions: at 10 µM
T1 sequence (whole entry): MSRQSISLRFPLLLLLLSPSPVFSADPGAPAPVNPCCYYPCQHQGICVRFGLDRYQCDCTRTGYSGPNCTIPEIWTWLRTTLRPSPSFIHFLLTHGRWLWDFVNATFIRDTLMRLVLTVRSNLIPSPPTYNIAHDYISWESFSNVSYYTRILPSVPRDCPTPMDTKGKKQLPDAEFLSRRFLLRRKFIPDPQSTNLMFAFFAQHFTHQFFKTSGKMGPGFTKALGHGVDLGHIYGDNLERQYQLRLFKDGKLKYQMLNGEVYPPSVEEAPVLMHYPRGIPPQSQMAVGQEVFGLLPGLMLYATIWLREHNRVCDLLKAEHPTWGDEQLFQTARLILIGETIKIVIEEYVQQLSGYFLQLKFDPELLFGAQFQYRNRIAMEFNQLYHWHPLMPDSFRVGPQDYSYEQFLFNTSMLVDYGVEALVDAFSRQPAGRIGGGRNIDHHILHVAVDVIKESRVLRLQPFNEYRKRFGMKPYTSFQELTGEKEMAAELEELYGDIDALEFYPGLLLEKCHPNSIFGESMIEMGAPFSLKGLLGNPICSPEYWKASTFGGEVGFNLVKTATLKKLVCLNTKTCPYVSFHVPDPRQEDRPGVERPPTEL

Mus musculus [3] = experiment: Analgesic activity in po dosed Swiss albino mouse model assessed as reduction of acetic acid-induced writhes administered 30 mins prior to acetic acid challenge measured after 5 mins for 10 mins relative to vehicle-treated control; format: functional, organism-based; summary of the method: as §1
[4] = target: T2, Prostaglandin G/H synthase 2 (Homo sapiens) (UniProt P35354); conditions: at 10 µM
T2 sequence (whole entry): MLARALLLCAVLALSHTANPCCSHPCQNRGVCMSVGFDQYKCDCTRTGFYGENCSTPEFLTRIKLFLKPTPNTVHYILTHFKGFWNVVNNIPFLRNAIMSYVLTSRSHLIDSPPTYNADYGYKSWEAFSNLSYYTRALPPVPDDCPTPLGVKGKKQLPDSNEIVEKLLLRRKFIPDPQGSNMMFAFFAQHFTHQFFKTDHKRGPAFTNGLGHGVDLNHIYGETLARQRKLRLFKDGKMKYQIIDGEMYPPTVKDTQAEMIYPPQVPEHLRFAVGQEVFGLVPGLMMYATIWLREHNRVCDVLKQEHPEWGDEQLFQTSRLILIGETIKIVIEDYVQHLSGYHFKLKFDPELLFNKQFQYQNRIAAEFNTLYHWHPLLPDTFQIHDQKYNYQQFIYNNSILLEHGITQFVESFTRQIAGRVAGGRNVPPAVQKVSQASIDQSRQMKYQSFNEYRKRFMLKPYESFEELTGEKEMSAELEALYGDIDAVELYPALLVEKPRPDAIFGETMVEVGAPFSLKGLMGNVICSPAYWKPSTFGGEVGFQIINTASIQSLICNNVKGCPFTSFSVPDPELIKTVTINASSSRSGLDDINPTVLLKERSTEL

Mus musculus [5] = experiment: Analgesic activity in Swiss albino mouse model assessed as reduction of acetic acid-induced writhes at 40 mg/kg, po administered 30 mins prior to acetic acid challenge measured after 5 mins for 10 mins relative to vehicle-treated control; format: functional; set-up: scale not given: the % may be the effect or the level left; summary of the method: as §1
Mus musculus [6] = experiment: Analgesic activity in Swiss albino mouse model assessed as reduction of acetic acid-induced writhes at 20 mg/kg, po administered 30 mins prior to acetic acid challenge measured after 5 mins for 10 mins relative to vehicle-treated control; format: functional; set-up: scale not given: the % may be the effect or the level left; summary of the method: as §1
[7] = target: T3, Prostaglandin G/H synthase 2 (Homo sapiens, UniProt P35354); experiment: Inhibition of human recombinant COX2 using […] as substrate after 10 mins by EIA
T3 sequence (P35354 whole entry): T2 sequence (whole entry)

Mus musculus [8] = experiment: Analgesic activity in Swiss albino mouse model assessed as reduction of acetic acid-induced writhes at 30 mg/kg, po administered 30 mins prior to acetic acid challenge measured after 5 mins for 10 mins relative to vehicle-treated control; format: functional; set-up: scale not given: the % may be the effect or the level left; summary of the method: as §1
Mus musculus [9] = experiment: Analgesic activity in Swiss albino mouse model assessed as reduction of acetic acid-induced writhes at 3 mg/kg, po administered 30 mins prior to acetic acid challenge measured after 5 mins for 10 mins relative to vehicle-treated control; format: functional; set-up: scale not given: the % may be the effect or the level left; summary of the method: as §1

SMILES | inhibition [2] | inhibition [4] [%] | IC50 [7] [µM] | Activity (Mus musculus [1]) [%] | Activity (Mus musculus [3]) | Activity (Mus musculus [5]) [%] | Activity (Mus musculus [6]) [%] | Activity (Mus musculus [8]) [%] | Activity (Mus musculus [9]) [%]
CCOC(=O)Cc1cc(-c2ccc(S(N)(=O)=O)cc2)n(-c2ccc(F)cc2)c1C | inactive | 82 | 1.07 | 10.4 | Dose-dependent effect | 62.3 | 24.8 |  | 
Cc1c(CC(=O)NC(C)C)cc(-c2ccc(S(N)(=O)=O)cc2)n1-c1ccc(F)cc1 |  | 48 |  | 36.5 |  |  |  | 43.7 | 16.1
Cc1c(CC(=O)NC(C)C)cc(-c2ccc(S(C)(=O)=O)cc2)n1-c1cccc(F)c1 |  | 74 | 7 | 3.6 |  |  |  | 25.3 | 
CCCNC(=O)Cc1cc(-c2ccc(S(C)(=O)=O)cc2)n(-c2ccc(F)cc2)c1C |  | 65 |  | 29.9 |  |  |  |  | 10.2
Cc1ccc(-c2cc(C(F)(F)F)nn2-c2ccc(S(N)(=O)=O)cc2)cc1 [CELECOXIB] |  |  |  | 57.4 |  |  |  |  | 
CCCNC(=O)Cc1cc(-c2ccc(S(C)(=O)=O)cc2)n(-c2cccc(F)c2)c1C |  | 43 |  | 12.2 |  |  |  | 9.9 | 
Cc1c(CC(=O)NC(C)C)cc(-c2ccc(S(C)(=O)=O)cc2)n1-c1ccc(F)cc1 | 36% | 95 | 4.91 | 12.2 |  |  |  | 48.7 | 
CCCNC(=O)Cc1cc(-c2ccc(S(N)(=O)=O)cc2)n(-c2ccc(F)cc2)c1C |  | 62 |  | 8.3 |  |  |  | 39.1 | 3.9

The next lines start with results.

inhibition [2] | inhibition [4] [%] | IC50 [7] [µM] | SMILES | Activity (Mus musculus [1]) [%] | Activity (Mus musculus [3]) | Activity (Mus musculus [5]) [%] | Activity (Mus musculus [6]) [%] | Activity (Mus musculus [8]) [%] | Activity (Mus musculus [9]) [%]
 | 49 |  | Cc1c(CC(=O)NC(C)C)cc(-c2ccc(S(N)(=O)=O)cc2)n1-c1cccc(F)c1 | 29.3 |  |  |  | 31.6 | 11.5
inactive | 96 | 5.78 | CCCNC(=O)Cc1cc(-c2ccc(S(N)(=O)=O)cc2)n(-c2cccc(F)c2)c1C |  |  |  |  | 12.2 | 
 | 65 |  | Cc1c(CC(=O)O)cc(-c2ccc(S(N)(=O)=O)cc2)n1-c1ccc(F)cc1 | 16.9 |  | 49.1 | 33.1 |  | 
 | 65 |  | Cc1c(CC(=O)O)cc(-c2ccc(S(N)(=O)=O)cc2)n1-c1cccc(F)c1 | 9.5 |  |  |  |  | 
inactive | 89 | 0.92 | CCOC(=O)Cc1cc(-c2ccc(S(N)(=O)=O)cc2)n(-c2cccc(F)c2)c1C | 26 |  |  |  | 33.5 | 
